Assays:
Liver [1] = experiment: AUC in Swiss-Webster mouse liver assessed per gram of tissue at 10 mg/kg, po after 24 hrs; type: ADME, organism-based; parameters: time < 24 hr, dose 10 mg/kg, route oral; conditions: in vivo
Procedure, shortened: (§1)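 Female Swiss-Webster mice (about 25 g) each got a single 10 mg/kg dose of the 14C-labeled (8-14C) ester (50 mCi/mmol) in 0.7% saline, by oral gavage or ip injection. Blood was taken at 1, 3, 6, 12 and 24 h, and liver, spleen, kidney, lung, heart and brain were excised, washed and weighed. Radioactivity was measured by scintillation counting as µM plasma equivalents or nmol/g tissue, mean of three per time point.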

Kidney [2] = experiment: AUC in Swiss-Webster mouse kidney assessed per gram of tissue at 10 mg/kg, ip after 24 hrs; type: ADME, organism-based; parameters: time < 24 hr, dose 10 mg/kg, route intraperitoneal; conditions: in vivo; procedure, shortened: as §1
HepG2 [3] = experiment: Drug metabolism in human HepG2 cells assessed as HPMPA uptake at 10 uM after 48 hrs; type: ADME, cell-based; conditions: hepg2, 48 h
[4] = Tmax in Swiss-Webster mouse brain at 10 mg/kg, po after 24 hrs; type: ADME, organism-based; parameters: dose 10 mg/kg, route oral; procedure, shortened: as §1
[5] = Tmax in Swiss-Webster mouse spleen at 10 mg/kg, ip after 24 hrs; type: ADME, organism-based; parameters: dose 10 mg/kg, route intraperitoneal
Procedure, shortened: (§2)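 Female Swiss-Webster mice (about 25 g) got one 10 mg/kg dose of the 8-14C-labeled ester (50 mCi/mmol) in 0.7% saline, by oral gavage or intraperitoneal injection. Blood was taken at 1, 3, 6, 12 and 24 h. Liver, spleen, kidney, lung, heart and brain were excised, washed and weighed. Drug plus metabolites were measured by liquid scintillation as µM plasma equivalents or nmol/g tissue. Each time point is the mean of three replicates.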

Liver [6] = experiment: Cmax in Swiss-Webster mouse liver assessed per gram of tissue at 10 mg/kg, ip after 24 hrs; type: ADME, organism-based; parameters: dose 10 mg/kg, route intraperitoneal; conditions: in vivo; procedure, shortened: as §1
Lung [7] = experiment: AUC in Swiss-Webster mouse lung assessed per gram of tissue at 10 mg/kg, po after 24 hrs; type: ADME, organism-based; parameters: time < 24 hr, dose 10 mg/kg, route oral; conditions: in vivo; procedure, shortened: as §1
HepG2 [8] = experiment: Drug metabolism in human HepG2 cells assessed as HPMPAp uptake at 10 uM after 48 hrs; type: ADME, cell-based; conditions: hepg2, 48 h
Hepatitis B virus [9] = experiment: Antiviral activity against HBV harboring RNA polymerase N236T mutant gene infected in human HuH7 cells assessed as decrease in viral transient transfection […]; type: functional, organism-based; conditions: Huh-7
Procedure, shortened: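 Lamivudine- and adefovir-resistant HBV mutants introduced into Huh7 cells by transient transfection. Compounds were tested in a 5-day assay.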

Heart [10] = experiment: Cmax in Swiss-Webster mouse heart assessed per gram of tissue at 10 mg/kg, po after 24 hrs; type: ADME, organism-based; parameters: dose 10 mg/kg, route oral; conditions: in vivo; procedure, shortened: as §1
Brain [11] = experiment: AUC in Swiss-Webster mouse brain assessed per gram of tissue at 10 mg/kg, po after 24 hrs; type: ADME, organism-based; parameters: time < 24 hr, dose 10 mg/kg, route oral; conditions: in vivo; procedure, shortened: as §1
Heart [12] = experiment: AUC in Swiss-Webster mouse heart assessed per gram of tissue at 10 mg/kg, ip after 24 hrs; type: ADME, organism-based; parameters: time < 24 hr, dose 10 mg/kg, route intraperitoneal; conditions: in vivo; procedure, shortened: as §1
Mus musculus = experiment: Toxicity in transgenic mouse at 10 mg/kg, po assessed as morbidity after 7 days; type: organism-based; parameters: dose 10 mg/kg, route oral; conditions: in vivo, 168 h
Heart [13] = experiment: AUC in Swiss-Webster mouse heart assessed per gram of tissue at 10 mg/kg, po after 24 hrs; type: ADME, organism-based; parameters: time < 24 hr, dose 10 mg/kg, route oral; conditions: in vivo; procedure, shortened: as §1
Heart [14] = experiment: Cmax in Swiss-Webster mouse heart assessed per gram of tissue at 10 mg/kg, ip after 24 hrs; type: ADME, organism-based; parameters: dose 10 mg/kg, route intraperitoneal; conditions: in vivo; procedure, shortened: as §1
[15] = Tmax in Swiss-Webster mouse brain at 10 mg/kg, ip after 24 hrs; type: ADME, organism-based; parameters: dose 10 mg/kg, route intraperitoneal; procedure, shortened: as §1
[16] = Tmax in Swiss-Webster mouse lung at 10 mg/kg, po after 24 hrs; type: ADME, organism-based; parameters: dose 10 mg/kg, route oral; procedure, shortened: as §2
Hepatitis B virus [17] = experiment: Antiviral activity against HBV harboring RNA polymerase M204V mutant gene infected in human HuH7 cells assessed as decrease in viral transient transfection after 5 days; conditions: Huh-7, 5 days
HepG2 [18] = experiment: Drug metabolism in human HepG2 cells assessed as HPMPApp uptake at 10 uM after 48 hrs; type: ADME, cell-based; conditions: hepg2, 48 h
[19] = Cytotoxicity against human HepG2(2.2.15) cells after 24 hrs by neutral red assay; type: cell-based
Procedure, shortened: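 2.2.15 cells, RPMI 1640 with 2% FBS, dosed daily for nine consecutive days. Viability was read by neutral red uptake, absorbance of internalized dye at 510, 24 h after the last treatment, three cultures per concentration.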

[20] = Cmax in Swiss-Webster mouse plasma assessed per gram of tissue at 10 mg/kg, ip after 24 hrs; type: ADME, organism-based; parameters: dose 10 mg/kg, route intraperitoneal; procedure, shortened: as §1
[21] = Tmax in Swiss-Webster mouse kidney at 10 mg/kg, ip after 24 hrs; type: ADME, organism-based; parameters: dose 10 mg/kg, route intraperitoneal; procedure, shortened: as §1
Spleen [22] = experiment: AUC in Swiss-Webster mouse spleen assessed per gram of tissue at 10 mg/kg, ip after 24 hrs; type: ADME, organism-based; parameters: time < 24 hr, dose 10 mg/kg, route intraperitoneal; conditions: in vivo; procedure, shortened: as §1
[23] = Cmax in Swiss-Webster mouse plasma assessed per gram of tissue at 10 mg/kg, po after 24 hrs; type: ADME, organism-based; parameters: dose 10 mg/kg, route oral; procedure, shortened: as §1
[24] = Tmax in Swiss-Webster mouse lung at 10 mg/kg, ip after 24 hrs; type: ADME, organism-based; parameters: dose 10 mg/kg, route intraperitoneal; procedure, shortened: as §2
HepG2 [25] = experiment: Drug metabolism in human HepG2 cells assessed as HPMPA uptake at 10 uM after 24 hrs; type: ADME, cell-based; conditions: hepg2, 24 h
Procedure, shortened: (§3)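 Nearly confluent HepG2 flasks got 14C-labeled drug (final 10 µM, 50 mCi/mmol) for 24 h. Cells were washed with cold PBS, lysed in water by two freeze-thaw cycles and sonication, then extracted with cold TCA (8% final) and centrifuged at 4°C. Supernatant was counted and analyzed by SAX ion-exchange HPLC, with metabolites assigned by retention versus reference standards.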

Lung [26] = experiment: AUC in Swiss-Webster mouse lung assessed per gram of tissue at 10 mg/kg, ip after 24 hrs; type: ADME, organism-based; parameters: time < 24 hr, dose 10 mg/kg, route intraperitoneal; conditions: in vivo; procedure, shortened: as §1
[27] = Selectivity index, ratio of CC50 for human HepG2(2.2.15) cells to EC50 for HBV infected in human HepG2(2.2.15) cells
Procedure, shortened: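 Ratio from two 2.2.15 readouts after nine daily doses in RPMI/2% FBS. Extracellular HBV DNA was measured by quantitative blot hybridization and cytotoxicity by neutral red uptake (three cultures per concentration), both 24 h after the final dose.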

Hepatitis B virus [28] = experiment: Antiviral activity against wild type HBV infected in human HuH7 cells assessed as decrease in viral transient transfection after 5 days; conditions: Huh-7, 5 days
Lung [29] = experiment: Cmax in Swiss-Webster mouse lung assessed per gram of tissue at 10 mg/kg, po after 24 hrs; type: ADME, organism-based; parameters: dose 10 mg/kg, route oral; conditions: in vivo; procedure, shortened: as §1
Hepatitis B virus [30] = experiment: Antiviral activity against HBV infected in human HepG2(2.2.15) cells assessed as decrease in extracellular viral DNA level after 24 hrs by blot hybridization assay; type: functional, organism-based; conditions: HepG2 2.2.15, 24 h
Procedure, shortened: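 Confluent 2.2.15 cells in RPMI 1640 with 2% FBS got nine consecutive daily doses, with medium replaced daily with drug-containing medium. Six wells per concentration over two replicate plates. Cells were pelleted from the medium, which was kept at 4°C and not frozen. Extracellular HBV DNA was quantified by blot hybridization 24 h after the last dose.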

[31] = Tmax in Swiss-Webster mouse plasma at 10 mg/kg, ip after 24 hrs; type: ADME, organism-based; parameters: dose 10 mg/kg, route intraperitoneal; procedure, shortened: as §2
Spleen [32] = experiment: AUC in Swiss-Webster mouse spleen assessed per gram of tissue at 10 mg/kg, po after 24 hrs; type: ADME, organism-based; parameters: time < 24 hr, dose 10 mg/kg, route oral; conditions: in vivo; procedure, shortened: as §1
HepG2 [33] = experiment: Drug metabolism in human HepG2 cells assessed as HPMPAp uptake at 10 uM after 24 hrs; type: ADME, cell-based; conditions: hepg2, 24 h; procedure, shortened: as §3
Brain [34] = experiment: Cmax in Swiss-Webster mouse brain assessed per gram of tissue at 10 mg/kg, ip after 24 hrs; type: ADME, organism-based; parameters: dose 10 mg/kg, route intraperitoneal; conditions: in vivo; procedure, shortened: as §1
Kidney [35] = experiment: Cmax in Swiss-Webster mouse kidney assessed per gram of tissue at 10 mg/kg, ip after 24 hrs; type: ADME, organism-based; parameters: dose 10 mg/kg, route intraperitoneal; conditions: in vivo; procedure, shortened: as §1

SMILES: CCCCCCCCCCCCCCCCOCCCOP(=O)(O)CO[C@H](CO)Cn1cnc2c(N)ncnc21
- AUC (Liver [1]): 222.2 nmol·h/g
- AUC (Kidney [2]): 195.7 nmol·h/g
- Drug uptake (HepG2 [3]): 393 pmol
- Tmax [4]: 3 h
- Tmax [5]: 1 h
- Cmax (Liver [6]): 131.5 nmol/g
- AUC (Lung [7]): 12.8 nmol·h/g
- Drug uptake (HepG2 [8]): 344 pmol
- EC50 (Hepatitis B virus [9]): > 100000 nM
- EC90 (Hepatitis B virus [9]): > 100000 nM
- Cmax (Heart [10]): 0.2 nmol/g
- AUC (Brain [11]): 0.68 nmol·h/g
- AUC (Heart [12]): 3.8 nmol·h/g
- Activity (Mus musculus): Non-toxic
- AUC (Heart [13]): 2.69 nmol·h/g
- Cmax (Heart [14]): 0.57 nmol/g
- Tmax [15]: 1 h
- Tmax [16]: 3 h
- EC50 (Hepatitis B virus [17]): 900 nM
- EC90 (Hepatitis B virus [17]): 3200 nM
- Drug uptake (HepG2 [18]): 444 pmol
- CC50 at 24 h [19]: > 300000 nM
- Cmax [20]: 2230 nM
- Tmax [21]: 1 h
- AUC (Spleen [22]): 16.3 nmol·h/g
- Cmax [23]: 1110 nM
- Tmax [24]: 1 h
- Drug uptake (HepG2 [25]): 1007 pmol
- AUC (Lung [26]): 21.5 nmol·h/g
- Selectivity Index [27]: >483
- EC50 (Hepatitis B virus [28]): 800 nM
- EC90 (Hepatitis B virus [28]): 3000 nM
- Cmax (Lung [29]): 2.89 nmol/g
- EC50 (Hepatitis B virus [30]): 188 nM
- EC90 (Hepatitis B virus [30]): 616 nM
- Tmax [31]: 3 h
- AUC (Spleen [32]): 3.9 nmol·h/g
- Drug uptake (HepG2 [33]): 255 pmol
- Cmax (Brain [34]): 0.16 nmol/g
- Cmax (Kidney [35]): 22.9 nmol/g
